Measured values taken from ChEMBL document CHEMBL5104216, “Fragment-Sized Thiazoles in Fragment-Based Drug Discovery Campaigns: Friend or Foe?” (ACS Med Chem Lett, 2022).

Legend:
[1] = Redox activity of compound assessed as redox index at 10 uM measured by resazurin assay; format: physicochemical
Method in brief: (§1)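 Free radicals formed by redox cycling with DTT detected with resazurin by fluorimetric read-out. Spectral interference checked.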

[2] = Redox activity of compound assessed as redox index at 1 uM measured by resazurin assay; format: physicochemical; method in brief: as §1
[3] = Redox activity of compound assessed as redox index at 100 uM in presence of 1 mM DTT measured by HRP-PR assay; format: physicochemical
Method in brief: (§2)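 H2O2 from redox cycling, with or without DTT, detected with horseradish peroxidase-phenol red (HRP-PR).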

[4] = biological target: Replicase polyprotein 1ab (Severe acute respiratory syndrome coronavirus 2) (UniProt P0DTD1); test: Inhibition of recombinant SARS-CoV-2 3CLpro expressed in Escherichia coli NiCo21(DE3) assessed as residual activity at 500 uM using DABCYL-KTSAVLQSGFRKME-EDANS as substrate preincubated for 30 mins followed by substrate addition and measured by FRET assay relative to control
Method in brief: (§3)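 Kinetic fluorescence read-out of cleavage of a FRET substrate carrying a DABCYL–EDANS pair. Compounds were tested at 500–625 μM, and <50% residual activity was taken as the activity threshold. To exclude false positives, absorbance at the excitation and emission wavelengths and autofluorescence of the compounds were measured.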

[5] = biological target: D-alanine--D-alanine ligase B (Escherichia coli K-12) (UniProt P07862); test: Inhibition of recombinant Escherichia coli DdlB assessed as residual activity at 500 uM using D-alanine as substrate incubated for 20 mins and measured by malachite green based colorimetric assay relative to control
Method in brief: (§4)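 Screened at 500–625 μM with malachite green colorimetric read-out. Activity threshold was <50% residual activity.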

[6] = Redox activity of compound assessed as redox index at 100 uM in presence of 100 uM TCEP measured by H2DCFDA assay; format: physicochemical
Method in brief: (§5)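 Reactive oxygen species, with or without the reducing agent TCEP, detected with the fluorescent probe H2DCFDA. Compound spectral interference (autofluorescence) checked under the assay conditions.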

[7] = biological target: UDP-N-acetylglucosamine 1-carboxyvinyltransferase (Escherichia coli K-12) (UniProt P0A749); test: Inhibition of recombinant Escherichia coli MurA assessed as residual activity at 500 uM using UDP-N-acetylglucosamine as substrate preincubated for 30 mins followed by substrate addition and measured by malachite green based colorimetric assay relative to control
Chain of UDP-N-acetylglucosamine 1-carboxyvinyltransferase (Escherichia coli K-12) (P0A749 whole entry): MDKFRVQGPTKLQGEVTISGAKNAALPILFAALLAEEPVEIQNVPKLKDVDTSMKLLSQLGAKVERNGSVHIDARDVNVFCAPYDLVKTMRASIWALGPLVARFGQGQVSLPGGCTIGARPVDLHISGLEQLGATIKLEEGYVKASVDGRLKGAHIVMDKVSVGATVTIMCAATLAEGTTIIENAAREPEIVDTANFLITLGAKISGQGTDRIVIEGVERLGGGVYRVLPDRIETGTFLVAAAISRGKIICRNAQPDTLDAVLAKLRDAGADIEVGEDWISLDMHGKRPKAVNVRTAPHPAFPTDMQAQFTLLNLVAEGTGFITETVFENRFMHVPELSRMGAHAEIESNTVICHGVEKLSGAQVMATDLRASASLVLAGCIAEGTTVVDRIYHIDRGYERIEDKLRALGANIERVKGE
Method in brief: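 E. coli MurA at 500–625 μM with 30 min preincubation before substrate addition. Malachite green colorimetric read-out. Activity threshold was <50% residual activity.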

[8] = test system: Mycobacterium tuberculosis; test: Inhibition of Mycobacterium tuberculosis MetAP1a assessed as residual activity at 625 uM using L-methionine 7-amido-4-methylcoumarin as fluorogenic substrate and measured by fluorescence based assay
Method in brief: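 Kinetic fluorescence assay in which the enzyme hydrolyses L-methionine 7-amido-4-methylcoumarin to fluorescent 7-amino-4-methylcoumarin. Compounds were tested at 500–625 μM, and activity was called at <50% residual activity. Spectral interference was checked by measuring absorbance at the excitation and emission wavelengths and compound autofluorescence.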

[9] = biological target: UDP-N-acetylglucosamine 1-carboxyvinyltransferase (Escherichia coli K-12) (UniProt P0A749); test: Inhibition of recombinant Escherichia coli MurA assessed as residual activity at 500 uM using UDP-N-acetylglucosamine as substrate and measured by malachite green based colorimetric assay relative to control; method in brief: as §4
[10] = Redox activity of compound assessed as redox index at 100 uM measured by HRP-PR assay; format: physicochemical; method in brief: as §2
[11] = Aqueous stability of the compound at pH 7.4 measured after 60 mins by spectrophotometric analysis; format: physicochemical; settings: buffer, pH 7.4, 1 h
Method in brief: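 Followed by spectrophotometry as changes in the compound absorption spectrum over time in 50 mM Tris-HCl pH 7.4, 0.5 mM EDTA, read after 60 min in 96-well microplate format. Compounds with low absorbance were not evaluated.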

[12] = biological target: UDP-N-acetylglucosamine 1-carboxyvinyltransferase (Escherichia coli K-12) (UniProt P0A749); test: Inhibition of recombinant Escherichia coli MurA assessed as residual activity at 500 uM using UDP-N-acetylglucosamine as substrate preincubated for 30 mins in presence of 1 mM DTT followed by substrate addition and measured by malachite green based colorimetric assay relative to control
[13] = Redox activity of compound assessed as redox index at 100 uM measured by H2DCFDA assay; format: physicochemical; method in brief: as §5
[14] = biological target: Replicase polyprotein 1ab (Severe acute respiratory syndrome coronavirus 2) (UniProt P0DTD1); test: Inhibition of recombinant SARS-CoV-2 3CLpro expressed in Escherichia coli NiCo21(DE3) assessed as residual activity at 500 uM using DABCYL-KTSAVLQSGFRKME-EDANS as substrate preincubated for 30 mins in presence of 1mM DTT followed by substrate addition and measured by FRET assay relative to control; method in brief: as §3
[15] = Thiol reactivity of compound measured by TNB2- assay; format: physicochemical
Method in brief: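 Reactivity toward the thiol surrogate TNB2– in a nonproteinaceous setting without TCEP. Reversibility tested by adding TCEP and checking that absorbance was restored.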

[16] = Thiol reactivity of compound at 100 uM measured by DTNB assay; format: physicochemical

SMILES: CCOC(=O)c1csc(N)n1
- Activity_index [1]: 1
- Activity_index [2]: 0.9
- Activity_index [3]: 1
- Activity [4]: 18.9%
- Activity [5]: 89%
- Activity_index [6]: 0.7
- Activity [7]: 9%
- Activity [8]: 93.7%
- Activity [9]: 18.6%
- Activity_index [10]: 0.8
- Stability [11]: Stable
- Activity [12]: 105%
- Activity_index [13]: 1.1
- Activity [14]: 76.3%
- Activity [15]: Active

SMILES: O=C(O)C(=O)Nc1ncc(Br)s1
- Activity_index [1]: 0.9
- Activity_index [2]: 0.9
- Activity_index [3]: 1
- Activity [4]: 62.2%
- Activity [5]: 94%
- Activity_index [6]: 1.2
- Activity [7]: 1.2%
- Activity [8]: 28.9%
- Activity [9]: 11.3%
- Activity_index [10]: 1
- Stability [11]: Stable
- Activity [12]: 112%
- Activity_index [13]: 1
- Activity [14]: 82.8%
- Activity [15]: Active

SMILES: N#Cc1cnc(Br)s1
- Activity_index [1]: 1
- Activity_index [2]: 0.9
- Activity_index [3]: 1
- Activity [4]: 101%
- Activity [5]: 94%
- Activity_index [6]: 0.8
- Activity [7]: 94.3%
- Activity [8]: 128%
- Activity [9]: 96%
- Activity_index [10]: 1
- Stability [11]: Stable
- Activity [12]: 100%
- Activity_index [13]: 1
- Activity [14]: 75.5%
- Activity [15]: Active

SMILES: O=C(O)c1csc(-c2ccc(F)cc2)n1
- Activity_index [1]: 0.9
- Activity_index [2]: 0.9
- Activity_index [3]: 1
- Activity [4]: 82.6%
- Activity [5]: 94%
- Activity_index [6]: 0.8
- Activity [7]: 12.8%
- Activity [8]: 141%
- Activity [9]: 58.7%
- Activity_index [10]: 0.8
- Stability [11]: Stable
- Activity [12]: 90%
- Activity_index [13]: 1.1
- Activity [14]: 88.1%
- Activity [15]: Active

SMILES: O=S(=O)(Cc1ccccc1)Nc1nccs1
- Activity_index [1]: 2
- Activity_index [2]: 1
- Activity_index [3]: 1
- Activity [4]: 20%
- Activity [5]: 93%
- Activity_index [6]: 10.2
- Activity [7]: 0%
- Activity [8]: 45.2%
- Activity [9]: 0%
- Activity_index [10]: 0.8
- Stability [11]: Stable
- Activity [12]: 94%
- Activity_index [13]: 22.2
- Activity [14]: 82.8%
- Activity [15]: Active

SMILES: Nc1ncc(Br)s1
- Activity_index [1]: 1.1
- Activity_index [2]: 0.9
- Activity_index [3]: 1
- Activity [4]: 42.5%
- Activity [5]: 91%
- Activity_index [6]: 1.5
- Activity [7]: 9%
- Activity [8]: 156%
- Activity [9]: 21.1%
- Activity_index [10]: 1
- Stability [11]: Stable
- Activity [12]: 100%
- Activity_index [13]: 1.6
- Activity [14]: 79.4%
- Activity [15]: Active

SMILES: CCOC(=O)c1sc(Br)nc1C
- Activity_index [1]: 0.9
- Activity_index [2]: 0.9
- Activity_index [3]: 1
- Activity [4]: 91.6%
- Activity [5]: 93%
- Activity_index [6]: 1.3
- Activity [7]: 9.1%
- Activity [8]: 115%
- Activity [9]: 19.5%
- Activity_index [10]: 1
- Stability [11]: Unstable
- Activity [12]: 103%
- Activity_index [13]: 1.3
- Activity [14]: 85.8%
- Activity [15]: Active

SMILES: N#Cc1cnc(NC(=O)C(=O)O)s1
- Activity_index [1]: 0.9
- Activity_index [2]: 0.9
- Activity_index [3]: 1
- Activity [4]: 104%
- Activity [5]: 105%
- Activity_index [6]: 0.7
- Activity [7]: 90.6%
- Activity [8]: 150%
- Activity [9]: 112%
- Activity_index [10]: 1
- Stability [11]: Stable
- Activity [12]: 114%
- Activity_index [13]: 0.9
- Activity [14]: 97.6%
- Activity [15]: Active

SMILES: COC(=O)CC(=O)Nc1ncc(C#N)s1
- Activity_index [1]: 1
- Activity_index [2]: 0.9
- Activity_index [3]: 1
- Activity [4]: -4.7%
- Activity [5]: 88%
- Activity_index [6]: 1
- Activity [7]: 5.8%
- Activity [8]: 92.6%
- Activity [9]: 29.7%
- Activity_index [10]: 1
- Stability [11]: Stable
- Activity [12]: 112%
- Activity_index [13]: 0.9
- Activity [14]: 86.3%
- Activity [15]: Active

SMILES: Cc1cnc(N)s1
- Activity_index [1]: 0.9
- Activity_index [2]: 1
- Activity_index [3]: 1
- Activity [4]: 88%
- Activity [5]: 92%
- Activity_index [6]: 1.3
- Activity [7]: 85.2%
- Activity [8]: 118%
- Activity [9]: 95.2%
- Activity_index [10]: 1
- Stability [11]: Stable
- Activity [12]: 94.6%
- Activity_index [13]: 1.3
- Activity [14]: 79.8%
- Activity [15]: Active

SMILES: Cc1nc(CCl)cs1
- Activity_index [1]: 0.9
- Activity_index [2]: 0.9
- Activity_index [3]: 1
- Activity [4]: 96.8%
- Activity [5]: 100%
- Activity_index [6]: 0.8
- Activity [7]: 48.4%
- Activity [8]: 124%
- Activity [9]: 89.6%
- Activity_index [10]: 1
- Activity [12]: 112%
- Activity_index [13]: 1
- Activity [14]: 90.9%
- Activity [16]: Active
- Activity [15]: Active

SMILES: N#Cc1cnc(N)s1
- Activity_index [1]: 1.2
- Activity_index [2]: 0.9
- Activity_index [3]: 1
- Activity [4]: 1.1%
- Activity [5]: 91%
- Activity_index [6]: 0.8
- Activity [7]: 6.1%
- Activity [8]: 90.8%
- Activity [9]: 18.9%
- Activity_index [10]: 1
- Stability [11]: Stable
- Activity [12]: 102%
- Activity_index [13]: 1
- Activity [14]: 74.1%
- Activity [15]: Active

SMILES: O=C(O)c1csc(Nc2cccc3ncccc23)n1
- Activity_index [1]: 2.4
- Activity_index [2]: 1
- Activity_index [3]: 1
- Activity [4]: 42.7%
- Activity [5]: 82%
- Activity_index [6]: 1.6
- Activity [7]: 0%
- Activity [8]: 36.8%
- Activity [9]: 1.4%
- Activity_index [10]: 1
- Stability [11]: Stable
- Activity [12]: 80.9%
- Activity_index [13]: 1.3
- Activity [14]: 41.2%
- Activity [15]: Active

SMILES: CC(C)(C)c1csc(N)n1
- Activity_index [1]: 0.9
- Activity_index [2]: 1.1
- Activity_index [3]: 1
- Activity [4]: 13%
- Activity [5]: 94%
- Activity_index [6]: 0.5
- Activity [7]: 3.5%
- Activity [8]: 128%
- Activity [9]: 5.7%
- Activity_index [10]: 1
- Activity [12]: 106%
- Activity_index [13]: 1.1
- Activity [14]: 79.1%
- Activity [15]: Active
